Cardio protect – myocardial damage modulation in H9c2 cells | H9c2 cardiomyocytes, H2O2 injury protection, ATPLite, 2 h | actives 0.63% (n = 360,000) | protection from H2O2 cell death, % at 20 µM;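 active = compounds giving at least 50% protection of heart cells from peroxide-induced death in the single-dose screen, raw or plate-pattern-corrected value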;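 also: 0% = DMSO wells with peroxide and 100% = DMSO wells without peroxide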
Neddylation inh – cullin neddylation inhibition. TR-FRET cullin neddylation, biochemical. inhibition, % at 25 µM. actives 0.58% (n = 360,000); in the data active = inhibition above about 36%
ASAP1 inh – inhibitors of human ASAP1 ArfGAP activity; Q9ULH1; ASAP1-stimulated ARF1 GTP hydrolysis, GDP FP detection; inhibition, % at 16.5 µM; actives 0.19% (n = 360,000); in the data active = inhibition above about 25%;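 also: 0% = vehicle with enzyme and substrate and 100% = no enzyme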
Target sequence (Q9ULH1 325-724 limits assumed): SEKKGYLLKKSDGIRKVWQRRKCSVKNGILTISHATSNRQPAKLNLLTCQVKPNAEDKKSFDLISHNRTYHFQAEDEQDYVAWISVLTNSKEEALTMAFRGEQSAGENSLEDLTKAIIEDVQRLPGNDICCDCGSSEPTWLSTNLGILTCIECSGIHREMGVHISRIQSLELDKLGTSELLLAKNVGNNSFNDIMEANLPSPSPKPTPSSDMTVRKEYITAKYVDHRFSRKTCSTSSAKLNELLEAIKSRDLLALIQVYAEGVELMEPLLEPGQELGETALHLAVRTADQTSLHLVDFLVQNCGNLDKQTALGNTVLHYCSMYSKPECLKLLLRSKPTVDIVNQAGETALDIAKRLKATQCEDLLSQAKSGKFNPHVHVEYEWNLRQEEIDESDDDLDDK
ARFGAP1 inh – rat ARFGAP1 inhibition; inhibition, % at 16.5 µM; Arfgap1-stimulated ARF1 GTP hydrolysis, GDP FP detection; actives 0.26% (n = 360,000); Q62848;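 active = inhibition above a per-plate limit, mean inhibition of low control wells plus 3 SD, cut at about 25% in these data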;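 also: 0% = DMSO wells with enzyme and 100% = wells lacking Arfgap1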
Target sequence (Q62848 1-136 limits assumed): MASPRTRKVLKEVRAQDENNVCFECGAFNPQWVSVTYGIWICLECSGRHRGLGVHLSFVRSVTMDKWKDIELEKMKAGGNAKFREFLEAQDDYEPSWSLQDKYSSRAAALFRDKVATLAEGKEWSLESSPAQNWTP
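system = rat Arfgap1 catalytic domain, aa 1-136 | technique = FP, GDP Alexa 633 tracer displaced from anti-GDP antibody, 620/688 nm | compound = one concentration, 16.5 µM, DMSO 1.26% | medium = HEPES-based buffer, pH 7.5 | timing = compound-enzyme preincubation 20 min, reaction 120 min, detection 60 min, 25 °C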
* hit, by the source's call; · = no result given. Only some compounds are listed: those with a hit (about 1.6% of all), similar ones and a draw of the others.

SMILES | Cardio protect | Neddylation inh | ASAP1 inh | ARFGAP1 inh
Cc1nn(C)cc1C(C)NC(=O)c1cc(COc2c(F)cccc2F)on1 (stereo not drawn) | 5.2 | 2.6 | -5.0 | -5.7
NC(=O)C12NC(Cc3ccccc31)c1ccccc12 (stereo not drawn) | · | · | 13.8 | 2.5
O=C(NCCN1CCC(n2c(=O)[nH]c3ccccc32)CC1)c1ccc(C(F)(F)F)cc1C(F)(F)F | · | 0.3 | -11.3 | -4.4
COC(=O)[C@]12C[C@H](CC(=O)NCc3cccc4ccccc34)C(=O)N(CCC3=CCCCC3)C1=C[C@H](C(C)(C)C)O[C@@H]2C | · | · | -4.6 | -3.9
COc1cccc(/C=N/NC(=O)CSc2ccccc2C)c1O | 53.1* | 19.7 | -3.8 | -1.0
CCOC(=O)C1C(=O)NC(SCC(=O)OC)=C(C#N)C1c1ccccc1OCC (stereo not drawn) | 72.0* | -3.4 | · | ·
CCc1ccc(O)c(N=Cc2cccc(C)c2O)c1 | 60.3* | -15.2 | -11.3 | 1.0
O=C(Nc1ccc2nc(N3CCOCC3)sc2c1)c1ccccc1 | -3.7 | -3.9 | -9.2 | -7.8
CC(C)NC(=O)C1(C)CCN1Cc1cccc(C#N)c1 (stereo not drawn) | 3.2 | 0.8 | 3.0 | 2.3
CNC(=O)COC(=O)/C=C/c1cn(-c2ccccc2)nc1-c1ccc(C)o1 | 56.4* | · | 6.4 | 1.0
CCOC(=O)c1c(NC(=O)COC(=O)c2ccc(O)cc2)sc(C(=O)N(C)C)c1C | 63.4* | -56.4 | -2.8 | -3.5
C[C@@H]1CN([C@@H](C)CO)C(=O)CCCn2nncc2CO[C@@H]1CN(C)C(=O)C1CC1 | · | · | 2.7 | -3.4
CC1(C)c2[nH]c3ccccc3c2C[C@@H]2C(=O)N(c3cc(F)ccc3F)C(=O)N21 | 0.7 | -12.4 | 27.5* | 8.7
C=CS(=O)(=O)N(C(=C)C(=O)OC)S(C)(=O)=O | · | · | 0.8 | 0.0
C=CCNc1nc(N)c(C(=C(C#N)C#N)c2ccc(Br)cc2)s1 | 55.9* | · | 2.6 | -7.4
C=CCN=C1NC(c2cccc(F)c2)C(C(=O)OC)=C(C)N1C (stereo not drawn) | · | · | -2.3 | -14.3
COc1ccc(Nc2cc3n(c(=O)n2)CCc2cc(OC)c(OC)cc2-3)cc1 | 1.1 | 47.2* | -5.2 | 12.4
CC(=O)Nc1nn(C)c2nc3cc(C)ccc3cc12 | 16.0 | 34.0 | 3.9 | 0.7
Cc1cc(-c2ccccc2)[nH]c(=O)c1C#N | 1.6 | 49.6* | 2.9 | -6.2
COC(=O)[C@]12C[C@H](CC(=O)NCCCN3CCCC3=O)C(=O)N(CCC3=CCCCC3)C1=C[C@H](C(C)(C)C)O[C@@H]2C | · | · | 1.6 | -8.6
Cn1c(=O)c2c(nc(NCc3ccccc3)n2C)n(C)c1=O | 49.2 | -0.3 | 7.2 | -5.7
CC(NC(=O)c1cc2c(=O)n(C)c3ccccc3c2n1C)c1ccc2c(c1)OCCO2 (stereo not drawn) | 72.0* | -264.1 | -1.6 | -12.2
CN1CCN(c2nc(N3CCN(CCO)CC3)nc3ccccc23)CC1 | 13.8 | 44.7* | 9.1 | -5.8
Cc1c(/C=C(\CC(=O)O)c2nc3ccccc3s2)cc(C#N)n1C | -2.7 | 42.8* | 1.3 | -1.9
O=C(C(=O)N(Cc1ccccc1)Cc1ccccc1)c1c(-c2ccccc2)[nH]c2ccccc12 | 86.5* | -27.4 | 12.3 | -8.3
SMILES | Cardio protect | Neddylation inh | ASAP1 inh | ARFGAP1 inh
COc1cccc(NC(=O)CN(C)C(=O)COc2ccccc2Cc2ccccc2)c1 | -4.8 | 3.0 | 2.3 | -3.7
O=c1c2ccccc2sn1-c1ccc(S(=O)(=O)N2CCCC2)cc1 | -8.3 | -96.9 | 0.0 | -11.5
Cc1ccc(-c2nn3c(-c4ccco4)nnc3c3ccccc23)cc1S(=O)(=O)NCC1CCCO1 (stereo not drawn) | 54.7* | 2.3 | -7.0 | -11.5
c1ccc(-c2nnc(-c3ccccn3)nc2NC2CCCCC2)cc1 | 35.6 | -9.0 | -9.1 | -10.9
CCOC(=O)C1=C(C)NC(=O)NC1c1ccc([N+](=O)[O-])o1 (stereo not drawn) | -0.6 | -4.2 | 13.0 | 1.4
Cc1cccc(N=Cc2ccccc2O)c1C | 8.5 | -0.8 | -2.4 | -3.8
COc1ccc(/C=C/C(=O)NC(=S)NNC(=O)c2cnccn2)cc1 | 40.9 | 59.1* | -1.6 | -8.5
Cc1ccc(NC(=O)NC2=N/C(=C(/C#N)C(=O)N3CCCC3)c3ccccc32)cc1 | 70.0* | -22.5 | 7.7 | 13.3
O=[N+]([O-])c1ccc(-c2nc(Nc3ccc(O)cc3)c3ccccc3n2)cc1 | 51.7* | -15.4 | 4.7 | 5.5
CC(C)COP(=O)(OCC(C)C)C(Nc1ccccc1)c1ccc2c(c1)OCO2 (stereo not drawn) | 66.6* | -11.3 | 15.0 | 12.2
CCOC(=O)CSc1ccc(-c2nc3ccccc3[nH]2)cn1 | -7.5 | 16.9 | 9.3 | 6.9
CC(OC(=O)c1cc(-c2cccnc2)nc2ccccc12)C(=O)Nc1ccc2ccccc2c1 (stereo not drawn) | 67.2* | -14.1 | -13.6 | 15.6
COc1ccc(CNC(=O)c2ccc(Br)cc2)cc1 | · | · | 15.6 | -1.7
N#CCCN(C(=O)COC(=O)CCc1nc2ccccc2c(=O)[nH]1)c1ccccc1F | 57.7* | -15.3 | 4.4 | 15.8
CC(=O)c1cccc(NC(=O)C2Cc3c(-c4ccc(Cl)cc4)ccnc3O2)c1 (stereo not drawn) | -12.6 | 7.7 | · | ·
COC(=O)[C@@]12C[C@@H](CC(=O)NCc3cccc4ccccc34)C(=O)N(Cc3ccc4c(c3)OCO4)C1=CCC(C)(C)C2 | · | -4.2 | 1.9 | -6.6
N#C/C(=C\c1cn(-c2ccccc2)nc1-c1cccnc1)c1nnc2n1CCCCC2 | 51.0* | -13.1 | -2.9 | -1.6
O=C(NNC(=O)C(c1ccccc1)c1ccccc1)c1ccccn1 | 50.6* | 8.3 | 12.3 | -2.3
Cc1c(/C=N\NC(=O)C2COc3ccccc3O2)c2ccccc2n1C (stereo not drawn) | 1.0 | 8.7 | -5.0 | 12.6
CCOC(=O)C1CSCCS(=O)(=O)N1Cc1cc(F)ccc1Br (stereo not drawn) | · | · | 0.5 | 12.8
O=C(c1ccc(C(F)(F)F)cc1)N1CCN(c2ccc(N3CCOCC3)nn2)CC1 | 0.1 | 59.1* | 20.1 | 1.5
O=[N+]([O-])c1ccc2c(c1)CO[C@]21O[C@H](CCO)C[C@H](O)[C@H]1O | · | · | -5.8 | 7.2
CC(=O)Nc1ccc(S(=O)(=O)NCC(=O)NCCc2ccc(S(N)(=O)=O)cc2)cc1 | 10.4 | 1.8 | 3.0 | -0.5
O=C1c2cccc3cccc(c23)C(=O)N1c1nccs1 | 9.2 | 15.1 | -0.2 | 14.3
O=C(O)CCCC(=O)OCCCc1cc2ccccc2c(=O)o1 | · | · | -0.2 | 8.0
SMILES | Cardio protect | Neddylation inh | ASAP1 inh | ARFGAP1 inh
Cc1cc(N2CCN(C(=O)OC(C)(C)C)C[C@@H]2C)ccc1N1CCN(Cc2ccccc2)[C@@H](C)C1 | · | · | -5.4 | 0.4
O=C(C[C@H]1C/C=C\CC[C@H](Cc2ccc(F)cc2)C(=O)O[C@@H](c2ccccc2)CNC1=O)N[C@H](CO)Cc1ccccc1 | 50.7* | 2.3 | 3.2 | 1.9
O=C(COc1ccc2ccc(=O)oc2c1)Nc1ccc(N2CCCCC2)cc1 | -3.5 | 61.3* | -17.2 | 1.2
N#Cc1ccccc1S(=O)(=O)N1CCN(C(=O)c2cc(=O)[nH]c3ccccc23)CC1 | 25.7 | 24.8 | -7.4 | -11.0
COCCCn1cnn2c(=O)c3ccccc3nc2c1=O | · | · | 8.6 | -0.8
CCOC(=O)c1cnc2ccc(C(=O)OC)cc2c1NCCc1ccc(OC)c(OC)c1 | 53.1* | 2.1 | 5.2 | 12.3
Cc1cc(C=O)c(C)n1-c1cc(C(F)(F)F)ccc1N1CCOCC1 | 137.9* | -4.8 | -10.1 | -8.4
Cc1ccc(S(=O)(=O)N2CCN(C(=O)c3cc(=O)[nH]c4ccccc34)CC2)c(C)c1 | 71.7* | 18.2 | -9.5 | -1.6
C[C@H](CO)N1C[C@H](C)[C@@H](CN(C)C(=O)Nc2ccccc2)OCc2cn(nn2)CCCC1=O | · | · | -10.3 | -6.8

Screening data: PubChem BioAssay, several laboratories
